Screening data: PubChem, several laboratories
Rows were chosen to be rich in hits. Some 10% of all compounds tested hit in one or more screens of this group.
PMI activator = phosphomannose isomerase (human) activation | P34949 | purified human PMI, coupled resazurin fluorescence, 20 min; active compounds read high; 1 = vehicle control, 0 substrate-free wells | activation factor at 20 µM | 0.005% of 190,000 active;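 active = activation factor of 2 or more at 20 µM, relative to plate controls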
Target sequence (P34949 whole entry, looked up): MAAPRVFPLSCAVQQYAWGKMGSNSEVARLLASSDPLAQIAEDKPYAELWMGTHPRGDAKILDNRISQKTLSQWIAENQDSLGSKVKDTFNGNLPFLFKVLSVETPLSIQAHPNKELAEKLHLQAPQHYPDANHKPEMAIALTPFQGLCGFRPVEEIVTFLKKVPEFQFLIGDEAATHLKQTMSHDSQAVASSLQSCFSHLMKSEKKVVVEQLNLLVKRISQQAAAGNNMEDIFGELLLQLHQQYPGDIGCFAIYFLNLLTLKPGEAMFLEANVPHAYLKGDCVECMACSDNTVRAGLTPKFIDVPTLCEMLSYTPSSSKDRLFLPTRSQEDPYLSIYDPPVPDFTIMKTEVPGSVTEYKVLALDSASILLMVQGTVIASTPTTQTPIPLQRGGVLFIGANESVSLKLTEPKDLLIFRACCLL
Diaphorase act = counter-screen for diaphorase-based assays: diaphorase activators and chemical reducers. Diaphorase/resazurin coupled assay, resorufin fluorescence, 16 min; active compounds read high; 1 = vehicle wells, 0 = NADH-free wells. activation factor at 20 µM. 0.005% of 190,000 active;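 active = diaphorase activity raised at least twofold by the compound at 20 µM; inactive = activation factor below 2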
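Test system: Clostridium kluyveri diaphorase, purified enzyme. Buffer or medium: 50 mM HEPES pH 7.4 buffer plus MgCl2 and Tween 20. Also added: 0.114 mM NADH and 0.1 mM resazurin, final amounts. Dosing: compound 20 µM once, DMSO 1%. Schedule: 16 min enzyme reaction, ambient temperature. Detection: fluorescence of resorufin, 544 nm excitation, 590 nm emission.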
L major viab = reduces viability of Leishmania major promastigotes; resazurin fluorescence viability; inhibition, % at 10 µM; 9% of 200,000 active; AID 1063; in the data active = inhibition above about 50%;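 note: promastigotes grown with compound for 44 hours at 28 °C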
PMI act satM6P = PMI (human) activation, high substrate; P34949; coupled PMI enzyme assay, resazurin fluorescence, 20 min; active compounds read high; 1 = untreated enzyme, 0 = substrate-free blank; 0.34% of 190,000 active; activation factor at 20 µM; AID 1216;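 active = activation factor of 2 or more at 20 µM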
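Technique: Diaphorase-driven resazurin-to-resorufin fluorescence, excitation 544, emission 590 nm | Assay system: Human PMI in coupled enzyme assay | Times: Enzyme reaction with compound 20 min at room temperature | Medium: HEPES-buffered pH 7.4 with magnesium and detergent | Reagent: Mannose-6-phosphate 1.0 mM (near-saturating) plus 0.22 mM NADP+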
WT yeast gro inh = growth inhibition of WT yeast, mitochondrial fusion screen | mitochondrial fusion phenotypic screen, WT strain | AID 1362 | inhibition, % at 10 µM | 2.1% of 190,000 active; in the data active = inhibition above about 58%; tested in S. cerevisiae
Active calls of the source: *; . = no result given.

SMILES	PMI activator	Diaphorase act	L major viab	PMI act satM6P	WT yeast gro inh
O=C(NC1CCCCC1)C(c1ccc2ncccc2c1)N(Cc1ccc2c(c1)OCO2)C(=O)c1cccs1 (centres undefined)	0.8	0.8	88*	0.9	21
COc1ccc(C)cc1S(=O)(=O)N1CCC(C(=O)NCCc2ccccc2)CC1	1	0.9	0	1	-2
OC(COc1ccc2ccccc2c1Br)Cn1cnc(-c2ccccc2)c1 (centres undefined)	0.8	0.8	1	0.8	88*
O=C(O)c1ccc(C=C(c2nc3ccccc3s2)c2nc3ccccc3s2)cc1	1	0.6	11	0.9	74*
c1coc(-c2ccnc3ncnn23)c1	1	1	-4	1	-16
Cc1ccc(OCCN2C(=O)c3ccccc3C2=O)c([N+](=O)[O-])c1	1	1	-5	1	6
CCCCN1C(=O)C2(NNc3ccccc3O2)c2ccccc21 (centres undefined)	1.6	0.9	96*	2.1*	26
N#Cc1nc(Cc2cccc3ccccc23)oc1NCCN1CCOCC1	0.9	0.8	72*	0.9	-19
Fc1ccc(N2CCN(Cc3cnc(N4CCOCC4)s3)CC2)cc1	1	0.9	64*	1.1	-14
CN(C)c1nc(OCCOC(=O)COc2ccc(Cl)cc2Cl)nc(N(C)C)n1	0.9	0.9	4	0.9	1
COc1ccccc1C(=O)COC(=O)CNS(=O)(=O)c1ccc(C)cc1	1	0.9	0	1	-9
O=C1OCC(CO)(CO)N=C1NNc1cc(Cl)ccc1Cl	1.4	0.9	97*	1.8	49
CCOc1ccc(OCCCC(=O)O)cc1	1.1	1	-4	1.1	10
CN(C)CCNc1nc2c(c(=O)[nH]c(=O)n2C)n1CC(O)COc1ccc(Cl)cc1 (centres undefined)	1	0.9	0	1	-10
O=C(CSc1nc2ccccc2o1)N1N=C(c2cccs2)CC1c1ccc(F)cc1 (centres undefined)	1	0.8	97*	1	25
COc1cc(C(=O)N/N=C/c2sc(N3CCOCC3)nc2-c2ccccc2)cc(OC)c1OC	1	0.8	9	1.1	11
Cc1ccc(C(=O)N2N=C(CC(C)C)CC2(O)C(F)(F)F)o1 (centres undefined)	1	1	2	1	-9
CC(C)(C)NC(=O)c1ccc(NC(=O)CSc2ccccc2)cc1	1	0.9	1	1	-1
COC(=O)c1sc(N)c(C(=O)OC)c1COC(=O)C1CC(=O)N(Cc2ccco2)C1 (centres undefined)	0.8	0.8	51*	0.9	12
CCN(CC)c1ccc(/C=C(/C#N)c2nc3ccccc3[nH]2)c(OC(C)C)c1	0.9	0.9	98*	0.8	5
O=S(=O)(Nc1cccc2cccnc12)c1ccc(S(=O)(=O)N2CCCC2)cc1	0.7	0.7	99*	0.7	3
O=C1C(Cc2ccc(Br)cc2)SC(=Nc2ccccc2)N1c1ccccc1 (centres undefined)	0.8	0.7	54*	0.8	39
COc1cccc(/C=N/Nc2ncnc3scc(-c4ccccc4)c23)c1O	1	0.6	100*	1.3	-6
CCOC(=O)c1c(CN2CCCCC2)n(C)c2cc(Br)c(O)cc12	1	0.9	39	1	21
Cc1c(Cl)c(=O)n2c(=O)c(Cl)c(C)n12	1.2	1	2	1.1	-3
SMILES	PMI activator	Diaphorase act	L major viab	PMI act satM6P	WT yeast gro inh
CC(=O)c1cccc(CN2CCC(CO)(CCCc3ccccc3)CC2)c1	0.8	0.9	79*	0.9	-8
Cc1ccc(C(C(=O)NCc2ccco2)N(C(=O)Cc2cccs2)c2cccnc2)cc1 (centres undefined)	1	1	32	1.1	-4
CCc1nc(C)cn1S(=O)(=O)c1ccc([N+](=O)[O-])cc1	1	0.9	100*	1.1	-16
CCC(C(=O)Nc1cc(C(=O)Nc2cc(C)ccn2)ccc1Cl)c1ccccc1 (centres undefined)	0.9	0.9	81*	0.8	10
COc1ccc(/C=N/NC(C)(C)C)c(OC)c1	1.5	0.8	-6	1.6	-8
CC(C)n1c2ccccc2c2cc([N+](=O)[O-])ccc21	1	0.8	18	0.9	6
CCc1cc2c(=O)c(-c3nc(C)cs3)coc2cc1OC(C)C(=O)NCCO (centres undefined)	1.1	0.9	-4	1	-15
C=CCc1cccc(/C=N/NC(=O)CNc2cccc3ccccc23)c1O	0.6	0.6	-14	0.4	62*
O=C(Nc1c(F)cccc1F)c1cnc(N2CCN(c3ccccn3)CC2)c2ccccc12	0.9	0.8	79*	0.9	19
CCCCN=C1NC(=O)C(CC(=O)NCCc2ccc(OC)cc2)S1 (centres undefined)	1	1	5	1.1	-14
OC(COCc1ccccc1)CN1CCN(c2ccccc2)CC1 (centres undefined)	0.9	0.9	90*	1.1	-9
Cc1cc(C2(c3ccc(O)c(C)c3)C(=O)Nc3ccccc32)ccc1O	0.8	0.8	93*	0.8	1
Cc1cccc(C)c1Nc1nnc(SCC(=O)Nc2cc(S(=O)(=O)N3CCCCC3)ccc2Cl)s1	0.8	0.8	50*	0.9	-3
CCOP(=O)(OCC)C(Nc1cccc(C(F)(F)F)c1)c1ccc(Br)cc1 (centres undefined)	0.8	0.7	99*	0.9	80*
CCOC(=O)c1sc(NC(=O)C(C)Sc2nnc(N)s2)nc1C (centres undefined)	0.9	0.9	-3	0.8	-15
Cc1ccc(-n2ncc3c(SCC(=O)NNC(=O)c4ccco4)ncnc32)cc1	1	1	7	1	-6
CCN(CC)S(=O)(=O)c1ccc(C)c(NC(=O)Cn2cnc3cc([N+](=O)[O-])ccc3c2=O)c1	0.9	0.8	72*	0.9	-1
Cc1ccc(C(C)C)c(OCCNS(C)(=O)=O)c1	1	0.9	-2	1	4
CCC(C)c1ccccc1OCCOCCN1CCCC1 (centres undefined)	1	1	98*	1.1	3
CC(C)CCNC(=O)/C=C/c1ccc(Br)cc1	0.9	0.9	-4	0.9	9
Cc1ccc(OCC(O)Cn2c(=N)n(Cc3ccccc3)c3ccccc32)cc1 (centres undefined)	1	0.9	100*	1	-2
CSCCC(NC(=O)c1ccccc1)C(=O)Nc1ccc(NC(C)=O)cc1 (centres undefined)	0.9	0.9	55*	0.9	-8
O=C(O)c1cccc(Nc2nc(C(F)(F)F)nc3ccccc23)c1	1	1.1	1	1	19
C/C(N)=C(/C#N)C(=O)CSc1nnc(Nc2ccccc2C)s1	1	0.9	0	1	-9
O=C(CN(c1ccc(F)cc1)S(=O)(=O)c1ccc2c(c1)OCCO2)Nc1ccc2c(c1)OCO2	0.7	0.7	20	0.8	7
CC(=O)c1ccc(S(=O)(=O)Nc2ccc(-c3cn4c(n3)SCC4)cc2)cc1	1.1	0.9	-3	1.1	-10
